Tests used:
[1] = species: Mus musculus; experiment: In vitro inhibition of the accumulation of (-)-[3H]Norepinephrine in slices from the middle part of the mouse brain.; type: functional
[2] = tested on: Mus musculus; experiment: Ex vivo inhibition of the accumulation of (-)-[3H]Norepinephrine in slices from the middle part of the mouse brain. (i.p.); type: functional; conditions: ip
Procedure, shortened: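 Compound given i.p.; mice killed 60 min later. Brain slices (about 1 mm) preincubated 5 min at 37 °C in Krebs-Henseleit buffer with 1 × 10^-4 M pargyline, glucose, ascorbate and EDTA under 6.5% CO2/O2. Then 5 min with 1 × 10^-7 M [3H]NE plus 1 × 10^-7 M [14C]-5-HT, counted by double labelling. Active uptake is the cocaine-sensitive (5 × 10^-4 M) part. 3–4 doses, 4 mice/dose; ED50 from semilog plots.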

[3] = species: Rattus norvegicus; experiment: In vitro inhibition of the accumulation of (-)-[3H]Norepinephrine in synaptosomes from the rat brain cortex; type: functional
[4] = Selectivity expressed as ratio between NE and 5-HT uptake inhibition in rat synaptosomes; type: functional, subcellular; conditions: Brain
[5] = Selectivity expressed as ratio between NE and 5-HT uptake inhibition in mouse brain slices; type: functional

Row | Compound | IC50 [1] [µM] | ED50 [2] [µmol/kg] | IC50 [3] [µM] | Ratio [4] | Ratio [5]
1 | CNCCC=C1c2ccccc2CCc2ccccc21 [NORTRIPTYLINE] | 0.5 | 67 | 0.007 | 0.0035 | 0.075
2 | CNC/C=C(\c1ccc(Br)cc1)c1cccnc1 [NORZIMELIDINE] |  | 25 | 0.0046 | 0.058 | 
3 | CN(C)CC/C=C(/c1ccc(Br)cc1)c1cccnc1 | > 24 | > 95 | 22.5 | 45 | >27
4 | CNCC/C=C(\c1ccc(Br)cc1)c1cccnc1 | 0.25 | 98 | 1 | 0.71 | 2.1
5 | CN(C)C/C=C(/c1ccc(Br)cc1)c1cccnc1 [ZIMELDINE] |  | > 98 | 3.2 | 32 | 
6 | CNCC/C=C(/c1ccc(Br)cc1)c1cccnc1 | > 25 | > 98 | 6.6 | 28 | >50
7 | CN(C)CCC=C1c2ccccc2CCc2ccccc21 [AMITRIPTYLINE] | 5.4 | 114 | 0.061 | 0.19 | 1.9
8 | CN(C)CC/C=C(\c1ccc(Br)cc1)c1cccnc1 | 7.8 | 95 | 1.4 | 0.54 | 1.1
9 | CN(C)C/C=C(\c1ccc(Br)cc1)c1cccnc1 |  | 25 | 0.15 | 0.68 | 
10 | CNC/C=C(/c1ccc(Br)cc1)c1cccnc1 [NOMELIDINE] |  | > 102 | 0.24 | 6.3 | 

Reference: ChEMBL document CHEMBL1124236, “Homoallylic amines related to zimeldine. A comparative study on neuronal serotonin and norepinephrine reuptake based on conformational analysis” (J Med Chem, 1988)
